From ChEMBL document CHEMBL4823296, “NMR-Guided Design of Potent and Selective EphA4 Agonistic Ligands” (J Med Chem, 2021) come the findings set out here.

Converted amounts (≈) assume the structure as drawn. The source made the active and inactive calls. The rule behind the calls is not given here. Non-standard residues stand in square brackets, D forms with d. Residues, ends and D or L forms follow the SMILES beside them. *: point of attachment. Cyclohexanoyl(1S,3S-3-NH2) = N[C@H]1CCC[C@H](C(=O)*)C1; Trp(5-OH) = N[C@@H](Cc1c[nH]c2ccc(O)cc12)C(=O)O; NH(4-morpholinophenyl) = c1cc(N2CCOCC2)ccc1N*; Bip = N[C@@H](Cc1ccc(-c2ccccc2)cc1)C(=O)O; hArg = N=C(N)NCCCC[C@H](N)C(=O)O

Data set [1] can be described thus: Aqueous solubility of compound. In kind it is physicochemical. The settings on record: buffer.
A further data set concerns the target Ephrin type-A receptor 2 (Homo sapiens, UniProt P29317). The data set is described as follows: Binding affinity to N-terminal His tagged EphA2 LBD (27 to 200 residues) (unknown origin) expressed in Origami (DE3) cells by isothermal titration calorimetry. On the technique in general: Isothermal titration calorimetry measures the heat released or taken up as one component is titrated into another.

For data set [2], the system named is Neuron. The data set is described as follows: Cytoprotective activity against patient derived induced astrocyte-mediated B6-Cg-Tg(Hlxb9-GFP)1Tmj/J (Hb9-GFP) mouse motor neuron death at 100 uM measured after 3 days by imaging method. In kind it is functional, tissue-based. The settings on record: time 3.0 day. Summed up: (§1)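 Patient fibroblast-derived NPCs differentiated 5 days into induced astrocytes (DMEM, 10% FBS, 0.2% N2), seeded 10,000 per well; 24 h later GFP+ (HB9 promoter) motor neurons sorted from mouse embryoid bodies added at 10,000 per well together with compound. Imaged up to 3 days; neurons with neurites >50 μm counted alive, normalized to healthy-control survival; at least 2 independent experiments.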

Data set [3] deals with Ephrin type-A receptor 4 (Mus musculus) (UniProt Q03137). The data set is described as follows: Agonist activity at EphA4 in B6-Cg-Tg(Hlxb9-GFP)1Tmj/J (Hb9-GFP) mouse spinal cord motor neurons assessed as induction of growth cone collapse at 1 to 10 uM by rhodamine-coupled phalloidin dye based inverted fluorescent microscopic method. The settings on record: filed as agonist, dose 1-10 µM. Summed up: (§2)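 Primary Hb9-GFP mouse spinal cord motor neurons at 2 DIV treated as in receptor activation assay (30 min, 37°C), 1 or 10 μM, alone or with pre-clustered ephrinA1-Fc (2 μg/mL); 0.1% DMSO negative control. Fixed in 2% paraformaldehyde, F-actin stained with rhodamine-phalloidin, ChAT immunolabelled; 20× fluorescence imaging, percent collapsed growth cones, 100 images per group; SEM, n=4–6 coverslips.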
Chain of Ephrin type-A receptor 4 (Mus musculus) (Q03137 whole entry): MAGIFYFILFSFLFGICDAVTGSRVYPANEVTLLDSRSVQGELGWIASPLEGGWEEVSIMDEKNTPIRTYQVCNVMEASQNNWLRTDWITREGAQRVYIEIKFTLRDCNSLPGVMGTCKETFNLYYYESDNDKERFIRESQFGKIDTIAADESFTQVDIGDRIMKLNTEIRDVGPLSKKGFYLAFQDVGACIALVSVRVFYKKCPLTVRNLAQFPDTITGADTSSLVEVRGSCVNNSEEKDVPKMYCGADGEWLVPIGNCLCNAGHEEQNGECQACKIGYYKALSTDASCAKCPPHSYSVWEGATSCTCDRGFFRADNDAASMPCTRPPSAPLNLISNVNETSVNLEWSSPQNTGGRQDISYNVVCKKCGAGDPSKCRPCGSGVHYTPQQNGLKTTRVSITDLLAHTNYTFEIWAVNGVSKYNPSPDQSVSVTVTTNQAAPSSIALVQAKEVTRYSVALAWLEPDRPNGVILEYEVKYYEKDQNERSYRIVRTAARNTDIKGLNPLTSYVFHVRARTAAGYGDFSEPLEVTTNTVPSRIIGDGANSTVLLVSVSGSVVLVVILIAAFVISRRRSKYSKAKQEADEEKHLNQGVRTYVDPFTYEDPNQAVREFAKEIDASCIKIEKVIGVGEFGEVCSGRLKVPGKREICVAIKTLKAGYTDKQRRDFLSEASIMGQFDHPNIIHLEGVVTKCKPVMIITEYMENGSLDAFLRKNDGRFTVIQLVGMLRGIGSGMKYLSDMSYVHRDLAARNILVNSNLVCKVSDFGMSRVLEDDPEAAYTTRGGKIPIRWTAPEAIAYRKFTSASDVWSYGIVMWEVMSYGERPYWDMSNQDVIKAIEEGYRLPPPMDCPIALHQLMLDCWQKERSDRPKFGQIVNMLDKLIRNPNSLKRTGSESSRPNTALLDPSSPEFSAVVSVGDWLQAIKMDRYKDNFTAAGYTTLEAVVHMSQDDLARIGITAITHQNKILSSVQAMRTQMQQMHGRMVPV

For data set [4], the target named is T1, Ephrin type-A receptor 4 (Homo sapiens, UniProt P54764). The data set is described as follows: Displacement of EphrinA5 from N-terminal His tagged EphA4 LBD (unknown origin) (29 to 209 residues) expressed in Rosetta-Gami B(DE3) cells by 2D-[13C-1H] HSQC NMR spectroscopy. The format is cell-based. The settings on record: filed as agonist.
T1 sequence (P54764 whole entry, the tested form may be a part): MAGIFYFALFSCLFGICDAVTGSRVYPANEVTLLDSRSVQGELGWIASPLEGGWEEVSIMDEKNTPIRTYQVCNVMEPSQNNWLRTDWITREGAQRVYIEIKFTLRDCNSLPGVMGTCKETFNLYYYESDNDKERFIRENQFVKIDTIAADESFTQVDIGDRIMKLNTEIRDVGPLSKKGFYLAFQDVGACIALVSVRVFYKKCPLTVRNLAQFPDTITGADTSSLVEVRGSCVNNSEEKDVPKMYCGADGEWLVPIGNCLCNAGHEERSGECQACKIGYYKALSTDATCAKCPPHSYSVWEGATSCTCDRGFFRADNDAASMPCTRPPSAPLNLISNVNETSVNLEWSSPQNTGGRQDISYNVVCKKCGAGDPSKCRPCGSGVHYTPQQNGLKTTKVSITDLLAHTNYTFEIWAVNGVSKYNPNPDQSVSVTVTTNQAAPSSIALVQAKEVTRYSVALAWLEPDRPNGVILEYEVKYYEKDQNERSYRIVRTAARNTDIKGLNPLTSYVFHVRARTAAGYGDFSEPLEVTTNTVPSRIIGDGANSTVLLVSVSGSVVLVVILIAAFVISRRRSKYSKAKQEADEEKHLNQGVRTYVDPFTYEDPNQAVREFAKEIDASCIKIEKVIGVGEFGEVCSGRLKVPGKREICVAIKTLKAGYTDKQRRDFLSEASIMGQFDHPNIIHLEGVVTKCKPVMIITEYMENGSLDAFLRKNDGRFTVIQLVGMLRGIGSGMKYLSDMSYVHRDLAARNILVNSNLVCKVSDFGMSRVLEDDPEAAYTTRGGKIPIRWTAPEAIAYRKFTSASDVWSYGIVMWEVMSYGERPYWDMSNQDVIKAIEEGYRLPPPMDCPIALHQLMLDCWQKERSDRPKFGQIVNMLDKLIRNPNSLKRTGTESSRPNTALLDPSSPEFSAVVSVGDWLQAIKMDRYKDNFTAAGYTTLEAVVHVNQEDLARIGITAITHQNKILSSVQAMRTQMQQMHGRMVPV
The target in data set [5] is T1, Ephrin type-A receptor 4. The data set is described as follows: Binding affinity to N-terminal His tagged EphA4 LBD (unknown origin) (29 to 209 residues) expressed in Rosetta-Gami B(DE3) cells by isothermal titration calorimetry.
For data set [6], the target named is Ephrin type-A receptor 4 (Mus musculus) (UniProt Q03137). Briefly: Agonist activity at EphA4 in B6-Cg-Tg(Hlxb9-GFP)1Tmj/J (Hb9-GFP) mouse primary spinal cord motor neuron cells assessed as protein phosphorylation at […] residues at 1 to 10 uM incubated for 30 mins by Western blotting analysis. The settings on record: filed as agonist, dose 1-10 µM. Summed up: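 Hb9-GFP mouse motor neurons from P0–2 spinal cords (papain/DNase I dissociation, OptiPrep purification), plated on poly-D-lysine/laminin in Neurobasal/B27, then 5% horse serum plus CNTF; at 2 DIV treated 30 min at 37°C, 5% CO2/10% O2, at 1 or 10 μM; 0.1% DMSO, pre-clustered Fc and ephrinA1-Fc (2 μg/mL) controls. Lysates immunoprecipitated with anti-EphA4, blotted for phosphotyrosine, reprobed for EphA4; pEphA4/total EphA4 band density ratio; SEM, each experiment repeated 3 times.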

For data set [7] the target is unchanged. The data set is described as follows: Agonist activity at EphA4 in B6-Cg-Tg(Hlxb9-GFP)1Tmj/J (Hb9-GFP) mouse spinal cord motor neurons assessed as induction of growth cone collapse at 1 to 10 uM in presence of ephrin A1-Fc by rhodamine-coupled phalloidin dye based inverted fluorescent microscopic method. The settings on record: filed as agonist, dose 1-10 µM. Summed up: as §2

For data set [8], the system named is Neuron. The data set is described as follows: Cytoprotective activity against patient derived induced astrocyte-mediated B6-Cg-Tg(Hlxb9-GFP)1Tmj/J (Hb9-GFP) mouse motor neuron death at 10 uM measured after 3 days by imaging method. In kind it is functional, tissue-based. The settings on record: time 3.0 day. Summed up: as §1

Chain of Ephrin type-A receptor 2 (P29317 whole entry, the tested form may be a part): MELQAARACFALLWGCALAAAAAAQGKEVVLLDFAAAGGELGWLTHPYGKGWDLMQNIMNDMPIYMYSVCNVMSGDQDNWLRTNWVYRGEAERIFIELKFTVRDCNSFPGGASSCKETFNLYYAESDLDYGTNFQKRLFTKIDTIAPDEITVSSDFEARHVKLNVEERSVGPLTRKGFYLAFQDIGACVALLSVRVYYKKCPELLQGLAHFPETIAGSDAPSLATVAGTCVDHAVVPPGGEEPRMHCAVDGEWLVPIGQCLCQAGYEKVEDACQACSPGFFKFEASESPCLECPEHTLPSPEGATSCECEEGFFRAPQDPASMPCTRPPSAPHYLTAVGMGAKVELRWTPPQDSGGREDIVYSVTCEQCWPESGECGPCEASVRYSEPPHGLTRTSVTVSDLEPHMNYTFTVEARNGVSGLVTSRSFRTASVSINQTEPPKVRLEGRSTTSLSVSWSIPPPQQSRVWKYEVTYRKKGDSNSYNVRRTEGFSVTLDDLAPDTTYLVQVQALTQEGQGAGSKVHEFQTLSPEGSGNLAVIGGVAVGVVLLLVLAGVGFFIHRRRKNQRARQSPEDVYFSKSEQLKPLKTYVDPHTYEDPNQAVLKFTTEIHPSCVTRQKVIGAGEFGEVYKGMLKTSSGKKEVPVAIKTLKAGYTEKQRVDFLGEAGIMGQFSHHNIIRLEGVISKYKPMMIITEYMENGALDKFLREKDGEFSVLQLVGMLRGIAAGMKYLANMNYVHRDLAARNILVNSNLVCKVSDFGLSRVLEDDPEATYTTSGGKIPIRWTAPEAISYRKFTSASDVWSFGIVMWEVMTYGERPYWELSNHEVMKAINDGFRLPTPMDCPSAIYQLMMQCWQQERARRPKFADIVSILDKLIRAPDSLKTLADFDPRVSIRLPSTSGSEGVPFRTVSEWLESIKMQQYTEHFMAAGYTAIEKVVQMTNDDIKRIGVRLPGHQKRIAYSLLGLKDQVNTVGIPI

On to `COc1ccc2[nH]cc(CCNC(=O)[C@H](Cc3ccncc3)NC(=O)[C@H](Cc3ccc(Cl)cc3)NC(=O)[C@H](Cc3c[nH]c4ccc(O)cc34)NC(=O)CCCN)c2c1`, for which the solubility in data set [1] (read-out: solubility) is 100 µM (≈ 80.7 µg/mL). Besides, the Kd result on Ephrin type-A receptor 2 is listed as “Not Active”. Besides, the outcome in the data set with Neuron [2] was Active.
For the molecule `N=C(N)NCCCC[C@H](NC(=O)[C@H](Cc1ccc(-c2ccccc2)cc1)NC(=O)[C@H](Cc1c[nH]c2ccc(O)cc12)NC(=O)[C@H]1CCC[C@H](N)C1)C(=O)NCC(=O)Nc1ccc(N2CCOCC2)cc1` ({Cyclohexanoyl(1S,3S-3-NH2)}-[Trp(5-OH)][Bip][hArg]G-{NH(4-morpholinophenyl)}), the outcome (in data set [3]; at Ephrin type-A receptor 4 [4]; in [6]; in [7]; in the data set with Neuron [8]) was Active. For the same molecule, the Kd on Ephrin type-A receptor 4 [5] came to 113 nM. For the same molecule, the solubility in data set [1] is greater than 50000 µM.

By solubility is commonly meant the dissolved amount per volume that the medium holds. One may read the Kd as the equilibrium constant for the complex coming apart. Read a high Kd as weaker binding.
